Data from ChEMBL document CHEMBL2331457, “Synthesis and biological evaluation of 2-(arylethynyl)quinoline derivatives as mGluR5 antagonists for the treatment of neuropathic pain” (Bioorg Med Chem Lett, 2013).
Active and inactive are the calls of the source. No cut-off for these calls is given here.

Experiments:
[1] = biological target: T1, Metabotropic glutamate receptor 5 (Homo sapiens, UniProt P41594); experiment: Antagonist activity at human mGluR5 expressed in HEK293 cells assessed as inhibition of L-glutamate-induced calcium mobilization at 10 uM by FDSS6000 assay; assay type: functional, cell-based
Outline: (§1)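 HEK cells stably expressing mGluR5, grown in DMEM with 10% FBS, penicillin, streptomycin and puromycin (10 µg/mL) at 37 °C, 5% CO₂. Cells seeded at 40,000/well, incubated 18 h, then loaded with Calcium-5 dye. In the FDSS6000 fluorescence assay, receptor activated with L-glutamate in HBSS in the presence of various concentrations of test compound. Read-out is inhibition of the Ca²⁺ signal.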
Target sequence in this assay (P41594 21-1212 limits assumed): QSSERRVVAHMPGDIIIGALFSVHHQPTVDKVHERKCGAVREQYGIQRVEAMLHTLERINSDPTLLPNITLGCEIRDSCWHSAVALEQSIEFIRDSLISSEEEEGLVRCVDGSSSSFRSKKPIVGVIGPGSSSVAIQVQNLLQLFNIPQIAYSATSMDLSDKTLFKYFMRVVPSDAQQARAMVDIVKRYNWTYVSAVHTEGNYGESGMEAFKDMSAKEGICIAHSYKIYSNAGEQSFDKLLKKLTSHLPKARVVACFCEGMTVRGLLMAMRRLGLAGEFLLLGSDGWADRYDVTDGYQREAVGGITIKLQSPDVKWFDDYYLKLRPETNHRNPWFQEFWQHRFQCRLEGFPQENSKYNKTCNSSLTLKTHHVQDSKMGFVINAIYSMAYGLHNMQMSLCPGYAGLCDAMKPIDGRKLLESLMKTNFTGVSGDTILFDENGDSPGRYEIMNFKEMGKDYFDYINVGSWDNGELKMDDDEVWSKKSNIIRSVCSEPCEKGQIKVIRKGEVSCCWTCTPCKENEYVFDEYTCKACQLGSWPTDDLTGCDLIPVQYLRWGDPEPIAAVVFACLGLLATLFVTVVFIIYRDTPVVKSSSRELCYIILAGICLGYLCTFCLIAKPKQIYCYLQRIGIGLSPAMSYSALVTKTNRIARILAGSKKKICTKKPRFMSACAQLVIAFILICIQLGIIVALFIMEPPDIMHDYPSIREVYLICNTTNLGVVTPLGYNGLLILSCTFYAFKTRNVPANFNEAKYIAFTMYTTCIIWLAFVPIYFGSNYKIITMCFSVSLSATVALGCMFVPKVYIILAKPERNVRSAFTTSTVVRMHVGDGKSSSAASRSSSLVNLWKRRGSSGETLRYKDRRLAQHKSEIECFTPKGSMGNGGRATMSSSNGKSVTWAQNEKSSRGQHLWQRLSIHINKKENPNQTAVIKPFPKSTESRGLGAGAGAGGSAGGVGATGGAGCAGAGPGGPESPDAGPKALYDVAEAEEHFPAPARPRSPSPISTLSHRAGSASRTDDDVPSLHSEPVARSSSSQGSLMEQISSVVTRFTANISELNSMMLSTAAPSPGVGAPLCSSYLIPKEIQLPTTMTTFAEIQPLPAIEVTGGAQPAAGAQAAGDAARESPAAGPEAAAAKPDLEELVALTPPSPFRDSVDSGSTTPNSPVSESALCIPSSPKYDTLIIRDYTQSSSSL

[2] = biological target: T1, Metabotropic glutamate receptor 5; experiment: Antagonist activity at human mGluR5 expressed in HEK293 cells assessed as inhibition of L-glutamate-induced calcium mobilization at 1 uM by FDSS6000 assay; assay type: functional, cell-based; outline: as §1
Target sequence in this assay (P41594 21-1212 limits assumed): as above

[3] = Metabolic stability in human liver microsomes assessed as compound remaining at 1 uM after 30 mins; assay type: ADME, Microsome; conditions: read-out: Stability
Outline: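 Compound at 1 µM incubated with human liver microsomes for 30 min; read-out is percent of parent remaining.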

CYP2C9 = CYP2C9 (Homo sapiens, UniProt P11712); experiment: Inhibition of CYP2C9 (unknown origin) assessed as residual activity at 10 uM; assay type: ADME; conditions: read-out: Activity
Outline: (§2)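 CYP2D6, CYP2C9 and CYP3A4 each tested with compound at 10 µM; read-out is percent enzyme activity remaining.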

[4] = biological target: Voltage-gated inwardly rectifying potassium channel KCNH2 (Homo sapiens, UniProt Q12809)
CYP2D6 = CYP2D6 (Homo sapiens, UniProt P10635); experiment: Inhibition of CYP2D6 (unknown origin) assessed as residual activity at 10 uM; assay type: ADME; conditions: read-out: Activity; outline: as §2
CYP3A4 = CYP3A4 (Homo sapiens, UniProt P08684); experiment: Inhibition of CYP3A4 (unknown origin) assessed as residual activity at 10 uM; assay type: ADME; conditions: read-out: Activity; outline: as §2
[5] = biological target: T1, Metabotropic glutamate receptor 5; experiment: Antagonist activity at human mGluR5 expressed in HEK293 cells assessed as inhibition of L-glutamate-induced calcium mobilization by FDSS6000 assay
Target sequence in this assay (P41594 whole entry): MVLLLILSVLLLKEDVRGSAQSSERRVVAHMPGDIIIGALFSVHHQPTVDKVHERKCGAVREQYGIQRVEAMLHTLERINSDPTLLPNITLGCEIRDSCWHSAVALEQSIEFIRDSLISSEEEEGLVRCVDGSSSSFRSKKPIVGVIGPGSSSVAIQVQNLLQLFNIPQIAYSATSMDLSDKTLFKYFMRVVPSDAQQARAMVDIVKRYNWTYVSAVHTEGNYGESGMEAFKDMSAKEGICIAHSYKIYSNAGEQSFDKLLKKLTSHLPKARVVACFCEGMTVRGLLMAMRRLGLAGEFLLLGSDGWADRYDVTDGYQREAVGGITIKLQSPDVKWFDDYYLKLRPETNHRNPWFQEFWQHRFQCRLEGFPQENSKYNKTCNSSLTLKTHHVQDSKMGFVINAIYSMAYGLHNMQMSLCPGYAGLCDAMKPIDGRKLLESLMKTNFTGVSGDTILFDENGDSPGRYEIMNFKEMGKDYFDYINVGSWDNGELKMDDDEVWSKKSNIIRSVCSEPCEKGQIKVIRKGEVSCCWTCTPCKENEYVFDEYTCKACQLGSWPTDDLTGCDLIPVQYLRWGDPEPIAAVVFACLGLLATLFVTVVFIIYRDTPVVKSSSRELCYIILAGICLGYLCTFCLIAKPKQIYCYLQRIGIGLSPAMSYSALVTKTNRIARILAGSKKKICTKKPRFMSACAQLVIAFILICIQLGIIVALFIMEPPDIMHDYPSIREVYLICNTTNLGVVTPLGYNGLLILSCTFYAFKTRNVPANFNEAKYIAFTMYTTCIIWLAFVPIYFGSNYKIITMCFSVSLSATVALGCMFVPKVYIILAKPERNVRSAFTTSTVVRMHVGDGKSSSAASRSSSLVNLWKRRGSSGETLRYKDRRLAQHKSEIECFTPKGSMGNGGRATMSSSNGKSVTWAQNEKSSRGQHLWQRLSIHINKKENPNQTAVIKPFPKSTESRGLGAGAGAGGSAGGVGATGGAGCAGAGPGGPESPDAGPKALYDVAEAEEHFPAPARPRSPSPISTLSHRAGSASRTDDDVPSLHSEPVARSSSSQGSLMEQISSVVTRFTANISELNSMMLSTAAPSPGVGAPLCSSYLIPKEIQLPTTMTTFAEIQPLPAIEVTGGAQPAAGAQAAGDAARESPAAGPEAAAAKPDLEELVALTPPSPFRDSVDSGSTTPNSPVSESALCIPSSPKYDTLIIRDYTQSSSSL

[6] = Half life in rat at 10 mg/kg, po; assay type: ADME, organism-based; set-up: dose 10 mg/kg, route oral; conditions: in vivo
Outline: (§3)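 Rat plasma pharmacokinetics after a 10 mg/kg dose, intravenous (n = 4) or oral (n = 3); mean parameters reported.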

[7] = Cmax in rat at 10 mg/kg, po; assay type: ADME, organism-based; set-up: dose 10 mg/kg, route oral; conditions: in vivo
Outline: (§4)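 Rat plasma pharmacokinetics after a single oral dose of 10 mg/kg. The group size was n = 3 rats, and the reported values are group means.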

[8] = Tmax in rat at 10 mg/kg, po; assay type: ADME, organism-based; set-up: dose 10 mg/kg, route oral; conditions: in vivo; outline: as §4
[9] = Half life in rat at 10 mg/kg, iv; assay type: ADME, organism-based; set-up: dose 10 mg/kg, route intravenous; conditions: in vivo; outline: as §3
Rattus norvegicus [10] = experiment: Antiallodynic activity in rat spinal nerve ligation model of neuropathic pain assessed as reduction of cold allodynia at 100 mg/kg, po after 3 hrs; assay type: functional, organism-based; set-up: dose 100 mg/kg
Outline: (§5)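 Rat SNL model: tight ligation of L5 spinal nerve distal to DRG. Mechanical and cold allodynia were tested 1 day before and 14 days after surgery, then given orally, and retested at 1, 3 and 5 h. Mechanical allodynia used the wire-mesh-floor method, cold allodynia was scored as %MPE. Gabapentin was the reference (n = 4), test n = 5. Paired t-test versus pre-dose.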

[11] = Apparent volume of distribution at steady state in rat at 10 mg/kg, iv; assay type: ADME, organism-based; set-up: dose 10 mg/kg, route intravenous; conditions: in vivo, read-out: Vdss(app); outline: as §3
[12] = Clearance in rat at 10 mg/kg, iv; assay type: ADME, organism-based; set-up: dose 10 mg/kg, route intravenous; conditions: in vivo; outline: as §3
[13] = Oral bioavailability in rat at 10 mg/kg; assay type: ADME, organism-based; conditions: in vivo; outline: as §3
Rattus norvegicus [14] = experiment: Antiallodynic activity in rat spinal nerve ligation model of neuropathic pain assessed as reduction of mechanical allodynia at 100 mg/kg, po after 5 hrs; assay type: functional, organism-based; set-up: dose 100 mg/kg; outline: as §5

Chain of CYP2C9 (P11712 whole entry): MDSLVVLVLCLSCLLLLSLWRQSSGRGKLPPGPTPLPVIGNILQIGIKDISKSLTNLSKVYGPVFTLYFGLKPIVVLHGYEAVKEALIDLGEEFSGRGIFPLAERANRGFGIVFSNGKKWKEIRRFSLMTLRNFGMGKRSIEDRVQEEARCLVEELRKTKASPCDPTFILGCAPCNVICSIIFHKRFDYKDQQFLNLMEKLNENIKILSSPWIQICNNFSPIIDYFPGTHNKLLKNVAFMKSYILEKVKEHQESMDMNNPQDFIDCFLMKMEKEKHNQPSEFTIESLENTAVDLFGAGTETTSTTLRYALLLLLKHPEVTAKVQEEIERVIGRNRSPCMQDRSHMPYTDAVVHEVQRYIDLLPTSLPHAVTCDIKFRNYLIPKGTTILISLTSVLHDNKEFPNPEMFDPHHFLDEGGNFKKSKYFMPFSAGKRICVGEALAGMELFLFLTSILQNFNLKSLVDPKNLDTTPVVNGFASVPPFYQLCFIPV
Chain of CYP2D6 (P10635 whole entry): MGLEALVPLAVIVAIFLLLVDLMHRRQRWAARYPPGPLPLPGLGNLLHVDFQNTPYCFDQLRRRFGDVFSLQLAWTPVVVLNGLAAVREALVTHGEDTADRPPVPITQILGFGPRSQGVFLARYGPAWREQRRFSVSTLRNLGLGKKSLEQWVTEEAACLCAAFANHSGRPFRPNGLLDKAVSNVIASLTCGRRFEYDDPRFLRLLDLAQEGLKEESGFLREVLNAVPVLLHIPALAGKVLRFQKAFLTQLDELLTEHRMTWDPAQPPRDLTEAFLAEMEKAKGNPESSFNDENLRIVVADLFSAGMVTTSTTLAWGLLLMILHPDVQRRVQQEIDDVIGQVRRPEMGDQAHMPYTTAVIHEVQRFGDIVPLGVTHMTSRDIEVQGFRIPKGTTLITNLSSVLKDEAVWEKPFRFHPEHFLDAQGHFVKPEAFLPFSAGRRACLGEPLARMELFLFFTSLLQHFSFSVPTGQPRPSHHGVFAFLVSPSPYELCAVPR
Chain of CYP3A4 (P08684 whole entry): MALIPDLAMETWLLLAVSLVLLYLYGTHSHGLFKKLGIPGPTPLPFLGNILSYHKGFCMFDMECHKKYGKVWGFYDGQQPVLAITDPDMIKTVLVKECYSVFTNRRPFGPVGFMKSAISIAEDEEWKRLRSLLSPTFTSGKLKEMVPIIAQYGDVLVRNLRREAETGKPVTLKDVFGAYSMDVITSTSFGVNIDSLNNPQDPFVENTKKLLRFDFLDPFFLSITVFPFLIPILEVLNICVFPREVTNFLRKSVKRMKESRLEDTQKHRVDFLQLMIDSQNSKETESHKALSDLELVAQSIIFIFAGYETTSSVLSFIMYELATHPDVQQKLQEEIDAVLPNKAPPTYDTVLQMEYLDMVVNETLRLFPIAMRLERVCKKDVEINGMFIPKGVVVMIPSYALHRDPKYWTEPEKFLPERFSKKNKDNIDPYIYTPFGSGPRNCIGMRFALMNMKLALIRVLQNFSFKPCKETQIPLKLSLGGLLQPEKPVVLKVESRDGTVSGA
Chain of Voltage-gated inwardly rectifying potassium channel KCNH2 (Q12809 whole entry): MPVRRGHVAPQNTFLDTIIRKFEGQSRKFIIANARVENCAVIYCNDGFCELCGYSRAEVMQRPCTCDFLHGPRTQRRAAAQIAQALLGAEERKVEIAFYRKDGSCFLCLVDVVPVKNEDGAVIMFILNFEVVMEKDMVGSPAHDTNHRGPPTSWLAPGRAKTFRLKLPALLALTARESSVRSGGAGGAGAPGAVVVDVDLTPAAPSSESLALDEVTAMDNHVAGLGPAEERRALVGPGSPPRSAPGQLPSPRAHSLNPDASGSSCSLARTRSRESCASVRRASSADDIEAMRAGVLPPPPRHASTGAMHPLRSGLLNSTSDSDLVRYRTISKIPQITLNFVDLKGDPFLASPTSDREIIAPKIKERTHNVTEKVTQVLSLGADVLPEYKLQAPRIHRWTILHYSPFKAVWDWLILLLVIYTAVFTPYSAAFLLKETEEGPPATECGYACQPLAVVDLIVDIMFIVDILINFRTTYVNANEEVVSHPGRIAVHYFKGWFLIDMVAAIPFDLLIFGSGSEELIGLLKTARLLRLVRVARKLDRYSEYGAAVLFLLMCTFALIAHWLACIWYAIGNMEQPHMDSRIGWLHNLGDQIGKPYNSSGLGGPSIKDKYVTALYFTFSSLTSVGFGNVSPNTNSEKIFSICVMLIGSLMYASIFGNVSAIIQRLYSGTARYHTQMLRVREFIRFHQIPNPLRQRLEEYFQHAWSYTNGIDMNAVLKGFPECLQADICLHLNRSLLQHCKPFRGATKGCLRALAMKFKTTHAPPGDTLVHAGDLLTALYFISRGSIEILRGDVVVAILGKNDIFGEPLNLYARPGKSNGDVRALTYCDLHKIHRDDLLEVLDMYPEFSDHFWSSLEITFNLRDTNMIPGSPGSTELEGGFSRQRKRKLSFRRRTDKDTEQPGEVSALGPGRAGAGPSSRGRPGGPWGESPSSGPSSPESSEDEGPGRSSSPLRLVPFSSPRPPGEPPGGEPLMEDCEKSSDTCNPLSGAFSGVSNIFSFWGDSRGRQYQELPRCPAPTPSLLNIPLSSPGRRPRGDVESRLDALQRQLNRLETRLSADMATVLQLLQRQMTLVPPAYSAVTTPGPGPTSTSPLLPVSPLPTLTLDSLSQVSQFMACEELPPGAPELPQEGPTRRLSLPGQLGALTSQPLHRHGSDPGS

Structure (SMILES) | inhibition [1] [%] | inhibition [2] [%] | also measured
CC(C)(C)C(=O)Oc1cccc2nc(C#Cc3cccnc3)ccc12 | 28.5 | 10.6 | 
C(#Cc1ncccn1)c1ccc2ccccc2n1 | 28.6 | 17.1 | 
Brc1cccc2nc(C#Cc3ccccc3)ccc12 | 20.7 | 21.1 | 
CCOc1cccc2nc(C#Cc3cccnc3)ccc12 | 66.6 | 47.2 | 
FC(F)(F)c1ccc(C#Cc2ccc3ccccc3n2)nc1 | 50.7 | 13 | 
FC(F)(F)c1cccc(C#Cc2ccc3ccccc3n2)n1 | 28.7 | 15.8 | 
COc1cccc2nc(C#Cc3cccnc3)ccc12 | 67.7 | 67.7 | remaining at 0.5 h, 1 µM [3]: < 1%
Cc1ccnc(C#Cc2ccc3ccccc3n2)c1 | 66.5 | 21.9 | 
Brc1cccc2nc(C#Cc3ccccn3)ccc12 | 77.5 | 56.7 | activity at 10 µM (CYP2C9): 52%; IC50 [4]: 22.7 µM; activity at 10 µM (CYP2D6): 78%; activity at 10 µM (CYP3A4): 56%; IC50 [5]: 0.75 µM; remaining at 0.5 h, 1 µM [3]: 98%
COc1cccc(C#Cc2ccc3ccccc3n2)n1 | 48.6 | 16.6 | 
FC(F)(F)c1ccnc(C#Cc2ccc3ccccc3n2)c1 | 58 | 23.3 | 
N#Cc1ccnc(C#Cc2ccc3ccccc3n2)c1 | 76.1 | 35.2 | 
N#Cc1cccc(C#Cc2ccc3ccccc3n2)n1 | 64.8 | 33 | 
Oc1cccc2nc(C#Cc3ccccc3)ccc12 | 24.3 | 18 | 
Brc1cccc2nc(C#Cc3cccnc3)ccc12 | 40.1 | 22 | 
Fc1ccc(C#Cc2ccc3ccccc3n2)nc1 | 63.3 | 33.9 | 
FC(F)(F)c1ccnc(C#Cc2ccc3ccccc3n2)n1 | 15.9 | 17.3 | 
Fc1cnc(C#Cc2ccc3ccccc3n2)nc1 | 15.6 | 16 | 

Structure (SMILES) | inhibition [1] [%] | inhibition [2] [%] | also measured
CC(C)(C)C(=O)Oc1cccc2nc(C#Cc3ccccn3)ccc12 | 62.4 | 17.1 | 
COc1cccc2nc(C#Cc3ccccc3)ccc12 | 68 | 63.6 | activity at 10 µM (CYP2C9): 55%; activity at 10 µM (CYP2D6): > 99%; activity at 10 µM (CYP3A4): 50%; remaining at 0.5 h, 1 µM [3]: < 1%
Clc1cccc2nc(C#Cc3ccccn3)ccc12 | 64.3 | 31 | 
C(#Cc1ccc2ccccc2n1)c1cncnc1 | 22.4 | 13.6 | 
Fc1cccnc1C#Cc1ccc2ccccc2n1 | 55.2 | 31.3 | 
Cc1cccnc1C#Cc1ccc2ccccc2n1 | 40.1 | 18.9 | 
Oc1cccc2nc(C#Cc3cccnc3)ccc12 | 17.6 | 25.2 | 
Clc1cccc2nc(C#Cc3ccccc3)ccc12 | 8.02 | 11.7 | 
Clc1cccc2nc(C#Cc3cccnc3)ccc12 | 28.4 | 11.2 | 
Fc1cccc(C#Cc2ccc3ccccc3n2)n1 | 46.9 | 29.6 | 
Oc1cccc2nc(C#Cc3ccccn3)ccc12 | 22.1 | 17.4 | 
C(#Cc1ccc2ccccc2n1)c1ccccn1 | 76.7 | 58.8 | half-life [6]: 58.2 min; activity at 10 µM (CYP2C9): > 99%; Cmax [7]: 430 ng/mL; activity at 10 µM (CYP2D6): 98%; Tmax [8]: 10 min; activity at 10 µM (CYP3A4): 77%; half-life [9]: 48.5 min; Activity (Rattus norvegicus [10]): Active; Vd [11]: 1.27 L/kg; remaining at 0.5 h, 1 µM [3]: 88%; clearance [12]: 84.9 mL/min/kg; bioavailability [13]: 15.9%; Activity (Rattus norvegicus [14]): Active
FC(F)(F)c1cccnc1C#Cc1ccc2ccccc2n1 | 16.4 | 9.49 | 
C(#Cc1ccc2ccccc2n1)c1cccnc1 | 65.8 | 43.9 | 
Cc1ccc(C#Cc2ccc3ccccc3n2)nc1 | 66.3 | 29 | 
C(#Cc1ccc2ccccc2n1)c1ccccc1 | 67.7 | 35.9 | 
CC(C)(C)C(=O)Oc1cccc2nc(C#Cc3ccccc3)ccc12 | 23.8 | 24 | 
NCC1(CC(=O)O)CCCCC1 |  |  | Activity (Rattus norvegicus [10]): Active; Activity (Rattus norvegicus [14]): Active
